Published values pooled from the literature.
Each line is one published result; the experiments were not run side by side.
Observed: cell growth or viability

| SMILES | cell line | method | time | measurement | result |
| --- | --- | --- | --- | --- | --- |
| COc1cc2nc(N3CCN(C(=O)c4ccco4)CC3)nc(N)c2cc1OC | C6661 | MTT | 48 h | IC50 | 27.4 µM |
| C=CC(=O)c1cccnc1Nc1cc(C(F)(F)F)ccc1OC | NCI-H23 | SRB | 48 h | GI50 | 6.67 µM |
| C[C@@H]1CC2=C(CN1Cc1cccc(C#N)c1)C(=O)N(Cc1ccc(Br)cc1)C1=NCCN12 | MOLM-13 | MTS |  | IC50 | 0.00793 µM |
| C=CC(=O)N1CCN(c2nc(=O)n(-c3c(C)ccnc3C(C)C)c3nc(-c4c(O)cccc4F)c(F)cc23)[C@@H](C)C1 | SW1573 | ATP luminescence |  | IC50 | > 10 µM |
| CNC(=O)c1cc(Oc2ccc(NC(=O)Nc3ccc(Cl)c(C(F)(F)F)c3)cc2)ccn1 | NCI-H23 | MTT | 72 h | IC50 | 4.25 µM |
| C=CC(=O)c1cccnc1Nc1cc(C(F)(F)F)ccc1OCc1ccccc1 | NCI-H23 | SRB | 48 h | GI50 | 16.5 µM |
| Cc1cc(/C=C/C#N)cc(C)c1Nc1ccnc(Nc2ccc(C#N)cc2)n1 | C6661 | MTT | 48 h | IC50 | 4.67 µM |
| O=C(NO)c1ccc(CNc2nc3cccc(-c4ccc5c(c4)OCO5)n3n2)cc1 | NCI-H23 | SRB |  | GI50 | 0.66 µM |
| Cc1noc2c1-c1ccccc1C(c1ccc(Cl)cc1)=N[C@H]2CC(N)=O | MOLM-13 | ATP luminescence | 72 h | IC50 | 0.474 µM |
| Cc1c(C(=O)O)ccc2c3n(nc12)[C@@H]1[C@H](C3)N(CC2CC2)[C@@]2(C(=O)Nc3cc(Cl)ccc32)[C@H]1c1cccc(Cl)c1F | Rh18 |  |  | GI50 | 0.00023 µM |
| C=CC(=O)NC1CCN(c2ncc3ncnc(Nc4ccc(Oc5ccc6c(c5)ncn6C)c(C)c4)c3n2)CC1 | SNU-601 |  |  | EC50 | 0.00422 µM |
| O=C(O)c1cccnc1Nc1cccc(C(F)(F)F)c1 | NCI-H23 | SRB | 48 h | GI50 | > 30 µM |
